Reference: ChEMBL document CHEMBL4480450, “Cytotoxic Germacrane-Type Sesquiterpene Lactones from the Whole Plant of Carpesium lipskyi” (J Nat Prod, 2019)

Tests used:
A549 = test: Cytotoxicity against human A549 cells after 72 hrs by CCK8 assay; type: functional, cell-based; conditions: A549, 72 h
Method in brief: (§1)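 Cells seeded in 96-well plates and left overnight at 37 °C in humidified 5% CO2. Serial dilutions of the compounds added, then 72 h further incubation. CCK-8 reagent added for the last 4 h and absorbance read at 450 nm.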

HL-60 = test: Cytotoxicity against human HL60 cells after 72 hrs by CCK8 assay; type: functional, cell-based; conditions: HL-60, 72 h; method in brief: as §1

| SMILES | IC50 (A549) [µM] | IC50 (HL-60) [µM] |
| --- | --- | --- |
| C=C1C(=O)O[C@H]2[C@H]1[C@H](OC(=O)/C(C)=C\C)C(=O)[C@H](C)CCC[C@](C)(O)[C@@H]2OC(=O)C(C)C | 4.7 | 3 |
| C=C1C(=O)O[C@H]2[C@H]1[C@H](OC(=O)C(C)C)C(=O)[C@H](C)CCC[C@](C)(O)[C@@H]2OC(=O)C(C)C | 5.2 | 5 |
| C=C1C(=O)O[C@@H]2[C@@H]1[C@H](O)[C@@H](OC(=O)C(C)C)[C@@H](C)CCC(=O)[C@](C)(O)[C@H]2OC(=O)C(C)C | 4 | 5.9 |
| C=C1C(=O)O[C@H]2[C@@H]1[C@@H](OC(=O)CC(C)C)[C@@]1(O)O[C@H](CC[C@H]1C)[C@](C)(O)[C@@H]2OC(=O)C(C)CC (stereo not given in full) | 6.7 | 5.6 |
| C=C1C(=O)O[C@H]2[C@@H]1[C@@H](OC(=O)CC(C)C)[C@@]1(O)O[C@H](CC[C@H]1C)[C@](C)(O)[C@@H]2OC(=O)C(C)C | 10.3 | 6.2 |
| C=C1C(=O)O[C@H]2[C@@H]1[C@H](OC(=O)CC(C)C)C(=O)[C@H](C)C[C@H]1O[C@@H]1[C@](C)(O)[C@@H]2OC(=O)C(C)C | > 10 | 2.8 |
| C=C1C(=O)O[C@H]2[C@H]1[C@@H](O)[C@H](OC(=O)CC(C)C)[C@H](C)CCC(=O)[C@](C)(O)[C@@H]2OC(=O)C(C)C (relative stereo) | 6.2 | 5.5 |
| COc1cccc2c1C(=O)c1c(O)c3c(c(O)c1C2=O)C[C@@](O)(C(=O)CO)C[C@@H]3O[C@H]1C[C@H](N)[C@H](O)[C@H](C)O1 [DOXORUBICIN] | 0.4 | – |
